Assay results published in ChEMBL document CHEMBL3745677, “Discovery of 6-(4-{[5-Cyclopropyl-3-(2,6-dichlorophenyl)isoxazol-4-yl]methoxy}piperidin-1-yl)-1-methyl-1H-indole-3-carboxylic Acid: A Novel FXR Agonist for the Treatment of Dyslipidemia” (J Med Chem, 2015).

How the values were obtained:
[1] = AUC (0 to 24 hrs) in beagle dog at 1 mg/kg, iv by LC-MS/MS analysis; type: ADME, organism-based, Canis lupus familiaris; parameters: time < 24 hr, dose 1 mg/kg, route intravenous; conditions: in vivo
Method in brief: (§1)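 Sprague Dawley rats, Beagle dogs and Cynomolgus monkeys were dosed IV at 1 mg/kg (rat, dog) or 0.91 mpk (monkey) in 5% Solutol/5% EtOH in saline. Oral/nasogastric dosing was 3 mpk in 1.0% CMC/0.25% PS80/0.05% antifoam in purified water. Samples were processed to plasma and analysed by LC-MS/MS; values are mean ± SD, N=2-3.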

[2] = Fraction unbound in human plasma; type: ADME, cell-free
[3] = Clearance in cynomolgus monkey at 0.91 mg/kg, iv by LC-MS/MS analysis; type: ADME, organism-based, Macaca fascicularis; conditions: in vivo; method in brief: as §1
Progesterone receptor = target: T1, Progesterone receptor (Homo sapiens, UniProt P06401); experiment: Agonist activity at progesterone receptor (unknown origin) expressed in HEK293 cells assessed as transcriptional activation; type: cell-based
T1 sequence (P06401 whole entry): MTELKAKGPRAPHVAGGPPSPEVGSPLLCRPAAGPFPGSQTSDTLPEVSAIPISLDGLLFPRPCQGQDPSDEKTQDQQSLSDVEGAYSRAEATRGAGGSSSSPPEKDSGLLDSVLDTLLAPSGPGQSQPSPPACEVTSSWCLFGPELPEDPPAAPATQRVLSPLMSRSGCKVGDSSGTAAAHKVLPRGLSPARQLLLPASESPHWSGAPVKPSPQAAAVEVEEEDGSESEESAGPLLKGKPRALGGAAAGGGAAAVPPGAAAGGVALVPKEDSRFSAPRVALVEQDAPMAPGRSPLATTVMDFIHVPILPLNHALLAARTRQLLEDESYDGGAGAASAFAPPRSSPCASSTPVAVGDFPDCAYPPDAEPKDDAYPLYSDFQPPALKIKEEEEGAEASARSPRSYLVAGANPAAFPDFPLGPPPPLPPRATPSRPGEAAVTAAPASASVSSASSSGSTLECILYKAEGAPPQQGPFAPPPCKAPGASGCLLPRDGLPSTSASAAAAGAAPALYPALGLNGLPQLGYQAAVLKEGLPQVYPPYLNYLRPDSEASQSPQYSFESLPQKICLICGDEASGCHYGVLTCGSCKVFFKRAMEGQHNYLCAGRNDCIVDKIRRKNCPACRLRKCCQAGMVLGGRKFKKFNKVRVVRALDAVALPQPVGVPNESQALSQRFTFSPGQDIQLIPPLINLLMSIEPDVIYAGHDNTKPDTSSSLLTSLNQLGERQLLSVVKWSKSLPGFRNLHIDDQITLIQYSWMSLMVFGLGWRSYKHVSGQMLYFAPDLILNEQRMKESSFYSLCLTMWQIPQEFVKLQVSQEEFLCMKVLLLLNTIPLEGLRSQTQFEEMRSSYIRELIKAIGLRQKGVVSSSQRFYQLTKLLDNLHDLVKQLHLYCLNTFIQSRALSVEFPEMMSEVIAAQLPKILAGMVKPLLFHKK

Mus musculus [4] = experiment: Antidyslipidemic activity in western-diet fed mouse expressing LDL-receptor (-/-) assessed as decrease in total cholesterol level at 10 mg/kg qd for a week administered via gavage […]; type: functional; conditions: po
Method in brief: (§2)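 Male LDLR null mice, six per group, were gavaged once daily for one week with compound (in situ sodium salt) or vehicle (5% Solutol, 5% EtOH, 1% wt/v CMC) at 5 mL/kg. On day 7 they were bled by cardiac puncture under CO2 anaesthesia. Serum cholesterol and triglycerides were measured enzymatically on a clinical chemistry analyser (mean ± SD, n=6). ED50 was obtained by nonlinear regression.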

Rattus norvegicus [5] = experiment: Antidyslipidemic activity in ZDF rat assessed as VLDL level at 10 mg/kg cotreated with 0.3 mg/kg rosiglitazone for 9 days by FPLC analysis (reference value: 35 mg/dL); type: functional, Zucker
[6] = Oral bioavailability in cynomolgus monkey at 3 mg/kg by LC-MS/MS analysis; type: ADME, organism-based, Macaca fascicularis; conditions: in vivo
Method in brief: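 Bioavailability calculated from a 3 mpk oral/nasogastric dose (1.0% CMC/0.25% PS80/0.05% antifoam in water) against a 0.91 mpk IV dose (5% Solutol/5% EtOH in saline). Plasma analyzed by LC-MS/MS; mean ± SD, N=2-3.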

Rattus norvegicus [7] = experiment: Antidyslipidemic activity in ZDF rat assessed as LDL/IgHDL level at 10 mg/kg cotreated with 0.3 mg/kg rosiglitazone for 9 days by FPLC analysis (reference value: 17.8 mg/dL); type: functional, Zucker
[8] = Initial plasma concentration in cynomolgus monkey at 0.91 mg/kg, iv by LC-MS/MS analysis; type: ADME, organism-based, Macaca fascicularis
Method in brief: (§3)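 Intravenous dose given in 5% Solutol / 5% EtOH in saline (1 mg/kg rat and dog, 0.91 mpk monkey). Plasma samples collected and analyzed by LC-MS/MS; parameters reported as mean ± SD, N=2-3.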

[9] = Initial plasma concentration in Sprague-Dawley rat at 1 mg/kg, iv by LC-MS/MS analysis; type: ADME, organism-based; method in brief: as §3
Mus musculus [10] = experiment: Antidyslipidemic activity in western-diet fed mouse expressing LDL-receptor (-/-) assessed as decrease in low density lipoprotein level at 30 mg/kg qd for a week administered via gavage by FPLC analysis; type: functional; conditions: po
Method in brief: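 LDLR null male mice, six per group, were dosed by gavage once daily for one week (vehicle 5% Solutol, 5% EtOH, 1% wt/v CMC; 5 mL/kg). Serum was collected by cardiac puncture on day 7 under CO2 anaesthesia. Pooled serum from each treatment group was fractionated by FPLC to quantify VLDL and LDL.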

Rattus norvegicus [11] = experiment: Antidyslipidemic activity in ZDF rat assessed as LDL/IgHDL level at 30 mg/kg for 9 days by FPLC analysis (reference value: 17.8 mg/dL); type: functional, Zucker
[12] = Half life in human at 75 to 600 mg; type: ADME, organism-based; conditions: in vivo
Method in brief: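 Healthy subjects (two cohorts of 9) received single oral doses in a double-blind, placebo-controlled, 2-cohort, 3-period dose-escalation study at one site. Doses covered 5 to 600 mg. Half-life was taken as the mean over the 75–600 mg range.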

[13] = Cmax in cynomolgus monkey at 3 mg/kg, po by LC-MS/MS analysis; type: ADME, organism-based, Macaca fascicularis; parameters: dose 3 mg/kg, route oral; conditions: in vivo; method in brief: as §1
Rattus norvegicus [14] = experiment: Antidyslipidemic activity in ZDF rat assessed as VLDL level at 10 mg/kg for 9 days by FPLC analysis (reference value: 35 mg/dL); type: functional, Zucker
Rattus norvegicus [15] = experiment: Antidyslipidemic activity in ZDF rat assessed as HDL level at 30 mg/kg for 9 days by FPLC analysis (reference value: 48.3 mg/dL); type: functional, Zucker
Mus musculus [16] = experiment: Antidyslipidemic activity in western-diet fed mouse expressing LDL-receptor (-/-) assessed as decrease in total cholesterol level at 1 mg/kg qd for a week administered via gavage […]; type: functional; conditions: po; method in brief: as §2
[17] = Clearance in Sprague-Dawley rat at 1 mg/kg, iv by LC-MS/MS analysis; type: ADME, organism-based; conditions: in vivo; method in brief: as §1
Mus musculus [18] = experiment: Antidyslipidemic activity in western-diet fed mouse expressing LDL-receptor (-/-) assessed as decrease in total cholesterol level administered once daily for a week via gavage […]; type: functional; conditions: po; method in brief: as §2
Rattus norvegicus [19] = experiment: Antidyslipidemic activity in ZDF rat assessed as LDL/IgHDL level at 10 mg/kg for 9 days by FPLC analysis (reference value: 17.8 mg/dL); type: functional, Zucker

AUC(0-t) at 24 h [1]: 1780 ng·h/mL
fraction unbound [2]: 0.032
clearance [3]: 6 mL/min/kg
EC50 (Progesterone receptor): > 10 µM
bioavailability [6]: 24%
C0 [8]: 4220 ng/mL
C0 [9]: 2530 ng/mL
half-life [12]: 16.9 h
Cmax [13]: 221 ng/mL
clearance [17]: 30 mL/min/kg
SMILES: Cn1cc(C(=O)O)c2ccc(N3CCC(OCc4c(-c5c(Cl)cccc5Cl)noc4C4CC4)CC3)cc21 [TERN-101]
inhibition in vivo at 10 mg/kg (Mus musculus [4]): 80%
Activity (Rattus norvegicus [5]): 8.5 mg/dL
Activity (Rattus norvegicus [7]): 20.3 mg/dL
inhibition in vivo at 30 mg/kg (Mus musculus [10]): 62%
Activity (Rattus norvegicus [11]): 18.6 mg/dL
Activity (Rattus norvegicus [14]): 18.2 mg/dL
Activity (Rattus norvegicus [15]): 94 mg/dL
inhibition in vivo at 1 mg/kg (Mus musculus [16]): 37%
ED50 (Mus musculus [18]): 2 mg/kg
Activity (Rattus norvegicus [19]): 12.5 mg/dL
